Active and inactive are the calls of the source. No cut-off for these calls is given here.
Columns and labels:
K562 [1] = experiment: Induction of apoptosis in human K562 cells assessed as activation of caspase 3 at 0.01 to 1 uM after 24 hrs by microtitre plate fluorimeter; assay type: functional, cell-based
How it was run: (§1)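 Cells seeded 5 × 10⁴/well, then after 24 h given compound at 1, 0.1 or 0.01 µM, or 0.1% DMSO as negative control, for 24 h. Caspase-3/7 substrate in homogeneous assay buffer added; fluorescence read at 527 nm after 1 h.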

K562 [2] = experiment: Cell cycle arrest in human K562 cells assessed as accumulation at G0/G1 phase at 0.05 uM after 16 hrs by flow cytometry; assay type: functional
How it was run: (§2)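 Exponentially growing K562 cells exposed to compound or DMSO for 6, 16 or 24 h; cell-cycle phase distribution determined by flow cytometry; data representative of three independent experiments.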

MDA-MB-231 [3] = experiment: Effect on cell morphology in human MDA-MB-231 cells assessed as change in cellular mass at 0.050 uM after 24 hrs; assay type: functional, cell-based
How it was run: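 MDA-MB231 cells on chamber slides treated 24 h at 50 nM, fixed in 3.7% formaldehyde, permeabilized with 0.1% Triton X-100. Stained for β-tubulin (Alexa 488 secondary), actin (Alexa 546 phalloidin) and nuclei (Hoechst 33342); imaged by fluorescence microscopy at 60× and 100×.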

K562 [4] = experiment: Cell cycle arrest in human K562 cells assessed as accumulation at G0/G1 phase at 0.05 uM after 24 hrs by flow cytometry; assay type: functional; how it was run: as §2
K562 [5] = experiment: Cell cycle arrest in human K562 cells assessed as accumulation at G2/M phase at 1 uM after 6 hrs by flow cytometry; assay type: functional; how it was run: as §2
MCF7 [6] = experiment: Antiproliferative activity against human MCF7 cells after 72 hrs; assay type: functional, cell-based; conditions: MCF7, 72 h
How it was run: (§3)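 Cells were seeded at 5 × 10³ per well and cultured for 24 h. Test compound in DMSO (under 0.1%) was then added for 72 h. Resazurin was added for 2 h, and fluorescence was read at ex 560 nm / em 590 nm. IC50 was taken as the concentration giving a 50% fall in fluorescence versus untreated cells. Runs were done in triplicate.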

[7] = Inhibition of sheep brain tubulin polymerization; set-up: species or system Ovis aries
How it was run: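 Sheep brain tubulin (about 2–3 mg/mL), purified by two assembly–disassembly cycles, in 0.1 M MES, 0.5 mM MgCl₂, 1 mM EGTA, 1 mM GTP, pH 6.6. Assembly followed by turbidity at 350 nm, 37 °C.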

K562 [8] = experiment: Cell cycle arrest in human K562 cells assessed as accumulation at G2/M phase at 1 uM after 16 hrs by flow cytometry; assay type: functional; how it was run: as §2
K562 [9] = experiment: Cell cycle arrest in human K562 cells assessed as accumulation at G2/M phase at 0.5 uM after 24 hrs by flow cytometry; assay type: functional; how it was run: as §2
K562 [10] = experiment: Cell cycle arrest in human K562 cells assessed as accumulation at G0/G1 phase at 0.05 uM after 6 hrs by flow cytometry; assay type: functional; how it was run: as §2
A549 = experiment: Antiproliferative activity against human A549 cells after 72 hrs; assay type: functional, cell-based; conditions: A549, 72 h; how it was run: as §3
K562 [11] = experiment: Cell cycle arrest in human K562 cells assessed as accumulation at S phase at 1 uM after 24 hrs by flow cytometry; assay type: functional; how it was run: as §2
K562 [12] = experiment: Cell cycle arrest in human K562 cells assessed as accumulation at S phase at 0.05 uM after 16 hrs by flow cytometry; assay type: functional; how it was run: as §2
K562 [13] = experiment: Cell cycle arrest in human K562 cells assessed as accumulation at S phase at 0.5 uM after 6 hrs by flow cytometry; assay type: functional; how it was run: as §2
K562 [14] = experiment: Cell cycle arrest in human K562 cells assessed as accumulation at G0/G1 phase at 0.5 uM after 24 hrs by flow cytometry; assay type: functional; how it was run: as §2
K562 [15] = experiment: Cell cycle arrest in human K562 cells assessed as accumulation at S phase at 0.5 uM after 24 hrs by flow cytometry; assay type: functional; how it was run: as §2
K562 [16] = experiment: Induction of apoptosis in human K562 cells assessed as activation of caspase 7 at 0.01 to 1 uM after 24 hrs by microtitre plate fluorimeter; assay type: functional, cell-based; how it was run: as §1
K562 [17] = experiment: Cell cycle arrest in human K562 cells assessed as accumulation at S phase at 0.05 uM after 6 hrs by flow cytometry; assay type: functional; how it was run: as §2
K562 [18] = experiment: Cell cycle arrest in human K562 cells assessed as accumulation at S phase at 0.5 uM after 16 hrs by flow cytometry; assay type: functional; how it was run: as §2
K562 [19] = experiment: Cell cycle arrest in human K562 cells assessed as accumulation at G2/M phase at 0.5 uM after 16 hrs by flow cytometry; assay type: functional; how it was run: as §2
K562 [20] = experiment: Cell cycle arrest in human K562 cells assessed as accumulation at G0/G1 phase at 0.5 uM after 6 hrs by flow cytometry; assay type: functional; how it was run: as §2
K562 [21] = experiment: Cell cycle arrest in human K562 cells assessed as accumulation at G0/G1 phase at 0.5 uM after 16 hrs by flow cytometry; assay type: functional; how it was run: as §2
K562 [22] = experiment: Cell cycle arrest in human K562 cells assessed as accumulation at G0/G1 phase at 1 uM after 6 hrs by flow cytometry; assay type: functional; how it was run: as §2
MDA-MB-231 [23] = experiment: Cell cycle arrest in human MDA-MB-231 cells assessed as accumulation at G2/M phase at 0.05 uM after 24 hrs by flow cytometry
HCT-116 [24] = experiment: Antiproliferative activity against human HCT116 cells after 72 hrs; assay type: functional, cell-based; conditions: HCT-116, 72 h; how it was run: as §3
MDA-MB-231 [25] = experiment: Cell cycle arrest in human MDA-MB-231 cells assessed as accumulation at G2/M phase at 0.1 uM after 24 hrs by flow cytometry
MCF7 [26] = experiment: Cell cycle arrest in human MCF7 cells assessed as accumulation at G2/M phase at 0.1 uM after 24 hrs by flow cytometry
HCT-116 [27] = experiment: Induction of apoptosis in human HCT116 cells assessed as activation of caspase 3 at 0.01 to 1 uM after 24 hrs by microtitre plate fluorimeter; assay type: functional, cell-based; how it was run: as §1
B16-F10 = experiment: Antiproliferative activity against mouse B16F10 cells after 72 hrs; assay type: functional, cell-based; conditions: B16-F10, 72 h; how it was run: as §3
K562 [28] = experiment: Cell cycle arrest in human K562 cells assessed as accumulation at G2/M phase at 1 uM after 24 hrs by flow cytometry; assay type: functional; conditions: in the assay text read “at 0.1 uM” for “at 1 uM”; how it was run: as §2
K562 [29] = experiment: Cell cycle arrest in human K562 cells assessed as accumulation at S phase at 0.05 uM after 24 hrs by flow cytometry; assay type: functional; how it was run: as §2
K562 [30] = experiment: Cell cycle arrest in human K562 cells assessed as accumulation at S phase at 1 uM after 16 hrs by flow cytometry; assay type: functional; how it was run: as §2
K562 [31] = experiment: Cell cycle arrest in human K562 cells assessed as accumulation at G2/M phase at 0.05 uM after 24 hrs by flow cytometry; assay type: functional; how it was run: as §2
[32] = Antitumor activity against human U87 tumor transplanted in chick chorio-allantoic membrane assessed as reduction of tumor volume at 10 uM after 4 days; assay type: functional, U-87MG ATCC; set-up: scale not given: the % may be the effect or the level left
How it was run: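 U87 glioma cells (5 × 10⁶ in 20 µL medium) grafted on chick CAM on embryonic day 10; size-matched tumors grouped on day 2. 20 µL drug at 10 µM applied locally once daily, days 3–6 of tumor growth; controls got solvent. Volume V = 4/3πr³ from length and width, six tumors per group.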

K562 [33] = experiment: Cell cycle arrest in human K562 cells assessed as accumulation at G2/M phase at 0.05 uM after 6 hrs by flow cytometry; assay type: functional; how it was run: as §2

CC[C@@H]1NC(=O)c2[nH]c3ccccc3c2-c2ccccc21
Activity (K562 [1]): Active
Activity (K562 [2]): 1%
Activity (MDA-MB-231 [3]): Active
Activity (K562 [4]): 14.6%
Activity (K562 [5]): 8.1%
IC50 (MCF7 [6]): 40 nM
IC50 [7]: 1900 nM
Activity (K562 [8]): 43.4%
Activity (K562 [9]): 44.7%
Activity (K562 [10]): 0.3%
IC50 (A549): 50 nM
Activity (K562 [11]): 69.5%
Activity (K562 [12]): 97.6%
Activity (K562 [13]): 67.8%
Activity (K562 [14]): 1.2%
Activity (K562 [15]): 53.4%
Activity (K562 [16]): Active
Activity (K562 [17]): 94.3%
Activity (K562 [18]): 47.3%
Activity (K562 [19]): 51.5%
Activity (K562 [20]): 0.2%
Activity (K562 [21]): 0.6%
Activity (K562 [22]): 0.2%
Activity (MDA-MB-231 [23]): 44.5%
IC50 (HCT-116 [24]): 42 nM
Activity (MDA-MB-231 [25]): 100%
Activity (MCF7 [26]): 62.6%
Activity (HCT-116 [27]): Active
IC50 (B16-F10): 68 nM
Activity (K562 [28]): 20.3%
Activity (K562 [29]): 49.1%
Activity (K562 [30]): 52.8%
Activity (K562 [31]): 24.9%
Activity [32]: 76%
Activity (K562 [33]): 4.9%

From ChEMBL document CHEMBL1150426, “New C5-alkylated indolobenzazepinones acting as inhibitors of tubulin polymerization: cytotoxic and antitumor activities” (J Med Chem, 2008)
